Assay [1] has as its system Rattus norvegicus. Nature of the assay: Antihyperglycemic activity in sucrose-loaded Sprague-Dawley rat at 100 mg/kg. The format is functional. An outline of the steps:
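Male rats (169 ± 20 g) fasted 16 h; those with glucose 60–80 mg/dl, in groups of five to six, received compound orally as a 1.0% gum acacia suspension at 100 mg/kg, and controls got vehicle alone. Sucrose (10.0 g/kg, oral) followed 30 min later. Glucose was read at 30, 60, 90 and 120 min, and % fall was taken from AUC versus control (active if p < 0.05).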

In assay [2] the test system is Rattus norvegicus. Nature of the assay: Antihyperglycemic activity in sucrose charged streptozotocin-induced beta cell damaged diabetic Sprague-Dawley rat at 100 mg/kg. The class given is functional. An outline of the steps:
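Overnight-fasted male rats got streptozotocin at 60 mg/kg i.p., freshly dissolved in 100 mM citrate buffer pH 4.5. Those with glucose 150–250 mg/dl at 48 h were grouped. Each rat was given sucrose at 2.5 g/kg after test-sample treatment. Glucose was measured at 30, 60, 90, 120, 180, 240 and 300 min and 24 h after dosing, with food withheld.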

In the next assay the target is Glucagon receptor (Homo sapiens, UniProt P47871). In words: Inhibition of [125I]glucagon binding to glucagon receptor.
Chain of Glucagon receptor (P47871 whole entry): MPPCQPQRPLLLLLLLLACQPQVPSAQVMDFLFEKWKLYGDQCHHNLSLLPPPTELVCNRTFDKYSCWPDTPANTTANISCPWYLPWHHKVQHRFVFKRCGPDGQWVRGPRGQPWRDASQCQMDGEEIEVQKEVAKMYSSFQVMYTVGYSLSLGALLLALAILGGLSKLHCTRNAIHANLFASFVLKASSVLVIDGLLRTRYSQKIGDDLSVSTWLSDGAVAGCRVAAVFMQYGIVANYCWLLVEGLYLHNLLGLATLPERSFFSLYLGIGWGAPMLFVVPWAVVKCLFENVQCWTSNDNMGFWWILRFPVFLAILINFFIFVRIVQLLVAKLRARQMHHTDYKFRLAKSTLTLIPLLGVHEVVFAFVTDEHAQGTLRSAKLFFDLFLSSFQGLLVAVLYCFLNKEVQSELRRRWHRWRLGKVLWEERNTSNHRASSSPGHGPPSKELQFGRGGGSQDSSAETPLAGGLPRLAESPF

On to `O=C(c1ccc(OCCN2CCCCC2)cc1)c1cccc2ccccc12`, for which the Activity was determined as 15.4% in the assay with Rattus norvegicus [1] and 11.3% in the assay with Rattus norvegicus [2].
As to `O=C(c1ccc(OCCNCc2ccccc2)cc1)c1cccc2ccccc12`, the Activity in the assay on Rattus norvegicus [1] was 14.9%; with Rattus norvegicus [2] it was 5.6%.
Compound `O=C(c1ccc(OCCNC2CCCCC2)cc1)c1cccc2ccccc12` registered an Activity in the assay on Rattus norvegicus [1] of 7.16%.
For `O=C(c1ccc(OCCN2CCCC2)cc1)c1cccc2ccccc12`, the Activity in the assay with Rattus norvegicus [1] amounted to 17.2%; in the assay with Rattus norvegicus [2], 17%. Moreover, the IC50 on Glucagon receptor worked out at 55 µM.
For `O=C(c1ccc(OCCCNC2CCCCC2)cc1)c1cccc2ccccc12`, the Activity in the assay with Rattus norvegicus [1] is recorded as 11.16%.
As for `O=C(c1ccc(OCCCl)cc1)c1cccc2ccccc12`, the Activity in the assay with Rattus norvegicus [1] was 24%.
With `O=C(c1ccc(OCCCCl)cc1)c1cccc2ccccc12`, the figures for the Activity in the assay with Rattus norvegicus [1] and in the assay on Rattus norvegicus [2] were 22% and 8.5%, respectively.
For the compound `COc1ccc(NCCCOc2ccc(C(=O)c3cccc4ccccc34)cc2)cc1`, the results for the Activity in the assay on Rattus norvegicus [1] and with Rattus norvegicus [2] were 16.17% and 12.6%, respectively. Also, the IC50 at Glucagon receptor was 35 µM.
Consider `O=C(c1ccc(OCCCN2CCCCC2)cc1)c1cccc2ccccc12`, for which the results for the Activity in the assay on Rattus norvegicus [1] and in the assay with Rattus norvegicus [2] were 7.16% and 6.8%, respectively.
On to `O=C(c1ccc(OCCCN2CCCC2)cc1)c1cccc2ccccc12`, for which the Activity is 28.8% in the assay with Rattus norvegicus [1] and 27% with Rattus norvegicus [2]. The same compound yielded an IC50 on Glucagon receptor of 17 µM.
In the assay with Rattus norvegicus [1], `CCN(CC)CCOc1ccc(C(=O)c2cccc3ccccc23)cc1` yielded an Activity of 7.21%.
For the compound `COc1ccc(NCCOc2ccc(C(=O)c3cccc4ccccc34)cc2)cc1`, the Activity in the assay with Rattus norvegicus [1] is 9.71%; in the assay with Rattus norvegicus [2] it was 9.2%.
For the compound `O=C(c1ccc(OCCCNCc2ccccc2)cc1)c1cccc2ccccc12`, the Activity is reported as 8.06% in the assay with Rattus norvegicus [1] and 7.5% in the assay with Rattus norvegicus [2].
As to `Cc1ccc(S(=O)(=O)NC(=O)NN2CC3CCCC3C2)cc1` (stereo not given) [GLICLAZIDE], the Activity with Rattus norvegicus [1] is recorded as 40.4%; in the assay with Rattus norvegicus [2], 27.7%.
In the same order, the values of `COc1ccc(Cl)cc1C(=O)NCCc1ccc(S(=O)(=O)NC(=O)NC2CCCCC2)cc1` [GLYBURIDE] are 33.7% and 29%.
In the case of `CN(C)C(=N)NC(=N)N` [METFORMIN], in the assay on Rattus norvegicus [1], the Activity amounted to 12.9%.

By IC50 is commonly meant the concentration that inhibits the measured activity by half. Higher therefore signals weaker potency.

Values taken from ChEMBL document CHEMBL1147707, “Novel substituted naphthalen-1-yl-methanone derivatives as anti-hyperglycemic agents” (Bioorg Med Chem Lett, 2006).
